{"source": "ChEMBL document CHEMBL1156332", "about": "“Polysubstituted pyrazoles, part 6. Synthesis of some 1-(4-chlorophenyl)-4-hydroxy-1H-pyrazol-3-carbonyl derivatives linked to nitrogenous heterocyclic ring systems as potential antitumor agents” (2010)", "format_in_all_cases": "functional", "key": {"CCRF-CEM": {"tested_on": "CCRF-CEM", "assay": "Growth inhibition of human CCRF-CEM cells after 48 hrs by sulforhodamine B assay", "method_in_brief": "(§1)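 NCI 60-line panel, five concentrations (0.01–100 µM) from DMSO stock diluted in medium with gentamicin. Cells were plated 24 h before dosing, with time-zero plates fixed at drug addition, then exposed 48 h at 37 °C, 5% CO₂. Adherent cells were fixed with cold TCA (10% final) and suspension cells with 16% TCA. Staining used 0.4% SRB, solubilised in 10 mM Tris and read at 515 nm. GI₅₀ was taken from log concentration–% growth curves.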"}, "HL-60(TB)": {"tested_on": "HL-60(TB)", "assay": "Growth inhibition of human HL-60(TB) cells after 48 hrs by sulforhodamine B assay", "conditions": "HL-60, 48 h", "method_in_brief": "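NCI 60-cell panel. Cells were preincubated 24 h at 37 °C in 5% CO2, then time-zero plates were TCA-fixed. Drugs were dissolved in DMSO and given at five concentrations (10-fold or half-log dilutions) for 48 h. Suspension cells were fixed with TCA (16% final), stained with 0.4% SRB and read at 515 nm. GI50 is the concentration giving 50% decrease in net growth, taken from log concentration–growth curves.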"}, "K562": {"tested_on": "K562", "assay": "Growth inhibition of human K562 cells after 48 hrs by sulforhodamine B assay", "method_in_brief": "as §1"}, "RPMI-8226": {"tested_on": "RPMI-8226", "assay": "Growth inhibition of human RPMI8226 cells after 48 hrs by sulforhodamine B assay", "conditions": "RPMI-8226, 48 h", "method_in_brief": "as §1"}, "A549": {"tested_on": "A549", "assay": "Growth inhibition of human A549 cells after 48 hrs by sulforhodamine B assay", "conditions": "A549, 48 h", "method_in_brief": "as §1"}, "HOP-62": {"tested_on": "HOP-62", "assay": "Growth inhibition of human HOP62 cells after 48 hrs by sulforhodamine B assay", "conditions": "HOP-62, 48 h", "method_in_brief": "as §1"}, "NCI-H460": {"tested_on": "NCI-H460", "assay": "Growth inhibition of human NCI-H460 cells after 48 hrs by sulforhodamine B assay", "conditions": "NCI-H460, 48 h", "method_in_brief": "as §1"}, "NCI-H522": {"tested_on": "NCI-H522", "assay": "Growth inhibition of human NCI-H522 cells after 48 hrs by sulforhodamine B assay", "conditions": "NCI-H522, 48 h", "method_in_brief": "as §1"}, "COLO 205": {"tested_on": "COLO 205", "assay": "Growth inhibition of human COLO205 cells after 48 hrs by sulforhodamine B assay", "conditions": "COLO 205, 48 h", "method_in_brief": "as §1"}, "HCC 2998": {"tested_on": "HCC 2998", "assay": "Growth inhibition of human HCC2998 cells after 48 hrs by sulforhodamine B assay", "conditions": "HCC 2998, 48 h", "method_in_brief": "as §1"}, "HCT-15": {"tested_on": "HCT-15", "assay": "Growth inhibition of human HCT15 cells after 48 hrs by sulforhodamine B assay", "conditions": "HCT-15, 48 h", "method_in_brief": "as §1"}, "HT-29": {"tested_on": "HT-29", "assay": "Growth inhibition of human HT-29 cells after 48 hrs by sulforhodamine B assay", "conditions": "HT-29, 48 h", "method_in_brief": "as §1"}, "KM12": {"tested_on": "KM12", "assay": "Growth inhibition of human KM12 cells after 48 hrs by sulforhodamine B assay", "conditions": "KM12, 48 h", "method_in_brief": "as §1"}, "SF-268": {"tested_on": "SF-268", "assay": "Growth inhibition of human SF268 cells after 48 hrs by sulforhodamine B assay", "conditions": "SF-268, 48 h", "method_in_brief": "as §1"}, "SNB-75": {"tested_on": "SNB-75", "assay": "Growth inhibition of human SNB75 cells after 48 hrs by sulforhodamine B assay", "conditions": "SNB-75, 48 h", "method_in_brief": "(§2)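 Adherent lines plated and held 24 h at 37 °C, 5% CO2, 100% humidity; time-zero plates TCA-fixed at drug addition. Drugs from DMSO stocks were made into five concentrations by 10-fold or half-log serial dilution and applied for 48 h continuous exposure. Cells were fixed with cold TCA (10% final) for 60 min at 4 °C, then stained with 0.4% SRB in 1% acetic acid for 10 min. Dye was solubilized in 10 mM Tris base and read at 515 nm. GI50 was taken from log concentration–growth curves.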"}, "LOX IMVI": {"tested_on": "LOX IMVI", "assay": "Growth inhibition of human LOXIMVI cells after 48 hrs by sulforhodamine B assay", "method_in_brief": "as §1"}, "M14": {"tested_on": "M14", "assay": "Growth inhibition of human M14 cells after 48 hrs by sulforhodamine B assay", "conditions": "M14, 48 h", "method_in_brief": "as §1"}, "SK-MEL-28": {"tested_on": "SK-MEL-28", "assay": "Growth inhibition of human SK-MEL-28 cells after 48 hrs by sulforhodamine B assay", "conditions": "SK-MEL-28, 48 h", "method_in_brief": "as §2"}, "SK-MEL-5": {"tested_on": "SK-MEL-5", "assay": "Growth inhibition of human SK-MEL-5 cells after 48 hrs by sulforhodamine B assay", "conditions": "SK-MEL-5, 48 h", "method_in_brief": "as §2"}, "UACC-62": {"tested_on": "UACC-62", "assay": "Growth inhibition of human UACC62 cells after 48 hrs by sulforhodamine B assay", "conditions": "UACC-62, 48 h", "method_in_brief": "as §2"}, "IGROV-1": {"tested_on": "IGROV-1", "assay": "Growth inhibition of human IGROV1 cells after 48 hrs by sulforhodamine B assay", "conditions": "IGROV-1, 48 h", "method_in_brief": "as §1"}, "OVCAR-3": {"tested_on": "OVCAR-3", "assay": "Growth inhibition of human OVCAR-3 cells after 48 hrs by sulforhodamine B assay", "conditions": "OVCAR-3, 48 h", "method_in_brief": "as §1"}, "OVCAR-8": {"tested_on": "OVCAR-8", "assay": "Growth inhibition of human OVCAR8 cells after 48 hrs by sulforhodamine B assay", "conditions": "OVCAR-8, 48 h", "method_in_brief": "as §1"}, "SK-OV-3": {"tested_on": "SK-OV-3", "assay": "Growth inhibition of human SKOV3 cells after 48 hrs by sulforhodamine B assay", "conditions": "SK-OV-3, 48 h", "method_in_brief": "as §2"}, "A498": {"tested_on": "A498", "assay": "Growth inhibition of human A498 cells after 48 hrs by sulforhodamine B assay", "conditions": "A498, 48 h", "method_in_brief": "as §1"}, "CAKI-1": {"tested_on": "CAKI-1", "assay": "Growth inhibition of human Caki1 cells after 48 hrs by sulforhodamine B assay", "conditions": "CAKI-1, 48 h", "method_in_brief": "as §1"}, "RXF 393": {"tested_on": "RXF 393", "assay": "Growth inhibition of human […] cells after 48 hrs by sulforhodamine B assay", "conditions": "RXF 393, 48 h", "method_in_brief": "as §1"}, "SN12C": {"tested_on": "SN12C", "assay": "Growth inhibition of human SN12C cells after 48 hrs by sulforhodamine B assay", "method_in_brief": "as §2"}, "TK-10": {"tested_on": "TK-10", "assay": "Growth inhibition of human TK10 cells after 48 hrs by sulforhodamine B assay", "conditions": "TK-10, 48 h", "method_in_brief": "as §2"}, "MCF7": {"tested_on": "MCF7", "assay": "Growth inhibition of human MCF7 cells after 48 hrs by sulforhodamine B assay", "conditions": "MCF7, 48 h", "method_in_brief": "as §1"}, "[1]": {"assay": "Growth inhibition of human Hs 578T cells after 48 hrs by sulforhodamine B assay", "method_in_brief": "as §1"}, "BT-549": {"tested_on": "BT-549", "assay": "Growth inhibition of human BT549 cells after 48 hrs by sulforhodamine B assay", "conditions": "BT-549, 48 h", "method_in_brief": "as §1"}, "MDA-MB-468": {"tested_on": "MDA-MB-468", "assay": "Growth inhibition of human MDA-MB-468 cells after 48 hrs by sulforhodamine B assay", "conditions": "MDA-MB-468, 48 h", "method_in_brief": "as §1"}, "[2]": {"assay": "Cytotoxicity against human leukemia cells after 48 hrs by sulforhodamine B assay", "conditions": "Leukemia cell", "method_in_brief": "(§3)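 NCI five-dose screen: about 60 human tumour lines grouped into nine subpanels were plated and incubated 24 h before dosing. Compounds went in as DMSO stock and were diluted in medium to five final concentrations (0.01–100 µM). Exposure was 48 h continuous at 37 °C, 5% CO₂, followed by TCA fixation and SRB staining read at 515 nm. Per-line GI₅₀, TGI and LC₅₀ came from log concentration–% growth curves, averaged per subpanel as MG-MID.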"}, "[3]": {"assay": "Cytotoxicity against human CNS cancer cells after 48 hrs by sulforhodamine B assay", "conditions": "Cancer cell lines", "method_in_brief": "as §3"}, "[4]": {"assay": "Cytotoxicity against human ovarian cancer cells after 48 hrs by sulforhodamine B assay", "conditions": "Cancer cell lines", "method_in_brief": "as §3"}, "[5]": {"assay": "Cytotoxicity against human renal cancer cells after 48 hrs by sulforhodamine B assay", "conditions": "Cancer cell lines", "method_in_brief": "as §3"}, "[6]": {"assay": "Cytotoxicity against human prostate cancer cells after 48 hrs by sulforhodamine B assay", "conditions": "Cancer cell lines", "method_in_brief": "as §3"}}, "note": "Calls of active or inactive are those of the source. The calls are words filed in the database; no cut-off is given here."}
{"smiles": "Cc1cc(C)n(C(=O)c2nn(-c3ccc(Cl)cc3)cc2O)n1", "values": [{"measurement": "GI50", "setting": "CCRF-CEM", "value": 3.66, "unit": "µM"}, {"measurement": "GI50", "setting": "HL-60(TB)", "value": 3.96, "unit": "µM"}, {"measurement": "GI50", "setting": "K562", "value": "inactive"}, {"measurement": "GI50", "setting": "RPMI-8226", "value": 3.34, "unit": "µM"}, {"measurement": "GI50", "setting": "A549", "value": 3.72, "unit": "µM"}, {"measurement": "GI50", "setting": "HOP-62", "value": 5.21, "unit": "µM"}, {"measurement": "GI50", "setting": "NCI-H460", "value": 2.38, "unit": "µM"}, {"measurement": "GI50", "setting": "NCI-H522", "value": 7.37, "unit": "µM"}, {"measurement": "GI50", "setting": "COLO 205", "value": 18.5, "unit": "µM"}, {"measurement": "GI50", "setting": "HCC 2998", "value": 15.1, "unit": "µM"}, {"measurement": "GI50", "setting": "HCT-15", "value": 3.53, "unit": "µM"}, {"measurement": "GI50", "setting": "HT-29", "value": 3.29, "unit": "µM"}, {"measurement": "GI50", "setting": "KM12", "value": 5.07, "unit": "µM"}, {"measurement": "GI50", "setting": "SF-268", "value": 4.13, "unit": "µM"}, {"measurement": "GI50", "setting": "SNB-75", "value": 3.52, "unit": "µM"}, {"measurement": "GI50", "setting": "LOX IMVI", "value": 3.94, "unit": "µM"}, {"measurement": "GI50", "setting": "M14", "value": 4.69, "unit": "µM"}, {"measurement": "GI50", "setting": "SK-MEL-28", "value": 6.28, "unit": "µM"}, {"measurement": "GI50", "setting": "SK-MEL-5", "value": 6.76, "unit": "µM"}, {"measurement": "GI50", "setting": "UACC-62", "value": 3.46, "unit": "µM"}, {"measurement": "GI50", "setting": "IGROV-1", "value": 3.16, "unit": "µM"}, {"measurement": "GI50", "setting": "OVCAR-3", "value": 1.27, "unit": "µM"}, {"measurement": "GI50", "setting": "OVCAR-8", "value": 5.96, "unit": "µM"}, {"measurement": "GI50", "setting": "SK-OV-3", "value": 7.04, "unit": "µM"}, {"measurement": "GI50", "setting": "A498", "value": 2.9, "unit": "µM"}, {"measurement": "GI50", "setting": "CAKI-1", "value": 4.23, "unit": "µM"}, {"measurement": "GI50", "setting": "RXF 393", "value": 4.58, "unit": "µM"}, {"measurement": "GI50", "setting": "SN12C", "value": 3.37, "unit": "µM"}, {"measurement": "GI50", "setting": "TK-10", "value": 4.71, "unit": "µM"}, {"measurement": "GI50", "setting": "MCF7", "value": 4.52, "unit": "µM"}, {"measurement": "GI50", "setting": "[1]", "value": 3.21, "unit": "µM"}, {"measurement": "GI50", "setting": "BT-549", "value": 2.19, "unit": "µM"}, {"measurement": "GI50", "setting": "MDA-MB-468", "value": 8.9, "unit": "µM"}, {"measurement": "GI50", "setting": "[2]", "value": 3.65, "unit": "µM"}, {"measurement": "TGI", "setting": "[2]", "value": 74.3, "unit": "µM"}, {"measurement": "GI50", "setting": "[3]", "value": 3.13, "unit": "µM"}, {"measurement": "TGI", "setting": "[3]", "value": 69.2, "unit": "µM"}, {"measurement": "GI50", "setting": "[4]", "value": 5.27, "unit": "µM"}, {"measurement": "TGI", "setting": "[4]", "value": 87.8, "unit": "µM"}, {"measurement": "GI50", "setting": "[5]", "value": 4.52, "unit": "µM"}, {"measurement": "TGI", "setting": "[5]", "value": 71.3, "unit": "µM"}, {"measurement": "GI50", "setting": "[6]", "value": 6.64, "unit": "µM"}]}
